In ChEMBL document CHEMBL1130407, “Structure-based design of new constrained cyclic agonists of the cholecystokinin CCK-B receptor” (J Med Chem, 1997):
pEC50, pKi: −log10 of the molar value. Non-standard residues stand in square brackets, D forms with d. Residues, ends and D or L forms follow the SMILES beside them. *: point of attachment. NMeNle = CCCC[C@H](NC)C(=O)O; Boc = CC(C)(C)OC(=O)*

How the values were obtained:
[1] = biological target: T1, Cholecystokinin receptor type A (Cavia porcellus, UniProt Q63931); test: Inhibition of [3H]pCCK-8 binding to Cholecystokinin type A receptor of Guinea pig pancreatic membranes
T1 sequence (Q63931 whole entry): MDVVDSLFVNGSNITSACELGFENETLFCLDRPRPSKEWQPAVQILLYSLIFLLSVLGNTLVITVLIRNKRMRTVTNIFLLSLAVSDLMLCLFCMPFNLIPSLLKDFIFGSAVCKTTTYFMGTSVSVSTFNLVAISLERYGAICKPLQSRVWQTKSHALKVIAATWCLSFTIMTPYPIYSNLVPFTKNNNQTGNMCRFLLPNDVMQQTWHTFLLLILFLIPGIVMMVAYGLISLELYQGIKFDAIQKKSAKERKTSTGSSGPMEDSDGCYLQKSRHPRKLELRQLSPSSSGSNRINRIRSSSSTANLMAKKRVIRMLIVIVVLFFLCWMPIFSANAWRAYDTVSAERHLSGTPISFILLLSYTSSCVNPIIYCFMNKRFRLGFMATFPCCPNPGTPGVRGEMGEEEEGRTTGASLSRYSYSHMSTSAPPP
Summary of the method: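 Guinea pig pancreatic membranes (0.2 mg protein/tube) incubated with 0.1 nM [3H]pCCK8 and varying competitor for 120 min at 25 °C. Buffer: 10 mM Pipes-HCl pH 6.5, 30 mM MgCl2, 0.2 mg/mL bacitracin, 0.2 mg/mL soybean trypsin inhibitor. Filtration read-out; Ki by Cheng–Prusoff; three experiments in triplicate, mean ± SEM.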

[2] = biological target: T2, Gastrin/cholecystokinin type B receptor (Rattus norvegicus) (UniProt P30553); test: Compound was tested for its ability to stimulate the CCK-B/gastrin receptor by measuring gastric acid output in the anesthetized perfused rat stomach; type: functional, tissue-based
T2 sequence (whole entry): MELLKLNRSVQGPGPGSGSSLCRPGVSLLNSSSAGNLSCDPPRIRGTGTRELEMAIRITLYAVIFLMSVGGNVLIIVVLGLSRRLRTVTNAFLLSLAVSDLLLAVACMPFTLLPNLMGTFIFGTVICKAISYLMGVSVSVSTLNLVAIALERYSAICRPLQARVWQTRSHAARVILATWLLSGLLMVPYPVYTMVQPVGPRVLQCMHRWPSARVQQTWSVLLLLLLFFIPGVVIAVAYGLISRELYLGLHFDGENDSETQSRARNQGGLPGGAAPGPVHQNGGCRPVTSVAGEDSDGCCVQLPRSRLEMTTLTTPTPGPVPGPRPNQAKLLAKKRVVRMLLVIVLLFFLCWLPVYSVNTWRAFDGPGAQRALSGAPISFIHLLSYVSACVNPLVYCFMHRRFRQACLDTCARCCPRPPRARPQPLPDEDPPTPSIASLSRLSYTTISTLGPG
Summary of the method: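 Male Sprague–Dawley rats (300 ± 25 g), fasted 18 h with water available, anesthetized with intramuscular urethane (0.6–0.7 mL of 25% solution per 100 g). Compounds in saline given iv by continuous infusion. Gastric secretion collected every 15 min and H+ titrated with 0.01 N NaOH to pH 7. Output expressed as % of baseline; ED50 estimated from dose-response curves.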

[3] = biological target: T3, Gastrin/cholecystokinin type B receptor (Rattus norvegicus, UniProt P30553); test: Affinity to inhibit [3H]pCCK-8 specific binding on rat brain Cholecystokinin type B receptor expressed in CHO cells; type: cell-based
T3 sequence (P30553 whole entry): T2 sequence (whole entry)

[4] = biological target: T3, Gastrin/cholecystokinin type B receptor; test: Effective concentration for the stimulation of Inositol Phosphate accumulation in CHO cells expressing wild-type Cholecystokinin type B receptor; type: functional, cell-based

pKi [1] | pKi ([3]; cho) | Compound | further results
4.44 | – | CSCC[C@H](NC(=O)[C@@H](N)Cc1c[nH]c2ccccc12)C(=O)N[C@@H](CC(=O)O)C(=O)N[C@@H](Cc1ccccc1)C(N)=O [TETRAGASTRIN] | –
– | – | C[C@]1(Cc2c[nH]c3ccccc23)NC(=O)CCCCSSCC[C@H](C(=O)N[C@@H](CC(=O)O)C(=O)N[C@@H](Cc2ccccc2)C(N)=O)NC1=O | ED50 [2]: 52 nM/h/kg
< 5.00 | – | C[C@]1(Cc2c[nH]c3ccccc23)NC(=O)CCCCCCC[C@@H](C(=O)N[C@@H](CC(=O)O)C(=O)N[C@@H](Cc2ccccc2)C(N)=O)NC1=O | –
5.54 | 6.85 | C[C@]1(Cc2c[nH]c3ccccc23)NC(=O)CCCCCC[C@@H](C(=O)N[C@@H](CC(=O)O)C(=O)N[C@@H](Cc2ccccc2)C(N)=O)NC1=O | –
5.66 | – | C[C@]1(Cc2c[nH]c3ccccc23)NC(=O)CCCCCCC[C@H](C(=O)N[C@@H](CC(=O)O)C(=O)N[C@@H](Cc2ccccc2)C(N)=O)NC1=O | ED50 [2]: 7.6 nM/h/kg
< 5.30 | – | CCCC[C@@H](C(=O)N[C@@H](CC(=O)O)C(=O)N[C@@H](Cc1ccccc1)C(N)=O)N(C)C(=O)[C@H](Cc1c[nH]c2ccccc12)NC(=O)OC(C)(C)C (Boc-W[NMeNle]DF-NH2) | pEC50 [4]: 8.82; pKi [3]: 8.06
5.61 | 7.64 | C[C@]1(Cc2c[nH]c3ccccc23)NC(=O)CCCCCCCC[C@@H](C(=O)N[C@@H](CC(=O)O)C(=O)N[C@@H](Cc2ccccc2)C(N)=O)NC1=O | pEC50 ([4]; cho): 8.40
6.57 | 7.10 | C[C@]1(Cc2c[nH]c3ccccc23)NC(=O)CCCCSSCC[C@@H](C(=O)N[C@@H](CC(=O)O)C(=O)N[C@@H](Cc2ccccc2)C(N)=O)NC1=O | pEC50 ([4]; cho): 8.15
5.64 | – | C[C@]1(Cc2c[nH]c3ccccc23)NC(=O)CC(=O)NCCCC[C@@H](C(=O)N[C@@H](CC(=O)O)C(=O)N[C@@H](Cc2ccccc2)C(N)=O)NC1=O | –
